Active and inactive are the calls of the source. The rule behind the calls is not given here.
Experiments:
[1] = Induction of disruption of r(CCUG)12-MBNL1 complex (unknown origin) incubated for 15 mins by TR-FRET assay; parameters: species or system Homo sapiens
Procedure, shortened: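 Biotinylated r(CCUG)12 was folded at 60 °C for 5 min in 20 mM HEPES pH 7.5, 110 mM KCl, 10 mM NaCl. It was then brought to assay buffer (plus 2 mM MgCl2, 2 mM CaCl2, 5 mM DTT, 0.1% BSA, 0.5% Tween-20) and preincubated 15 min with MBNL1-His6 (final 80 nM RNA, 60 nM protein). Compound was added for 15 min, then streptavidin-XL665 (40 nM) and anti-His6-Tb (0.44 ng/μL) for 30 min at room temperature. TR-FRET 545/665 ratios were read; IC50 was taken from dose-response fits.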

Fibroblast [2] = assay: Cytotoxicity against DM2 patient derived fibroblast assessed as cell viability at 5 uM incubated for 48 hrs by Cell Titre-Glo assay; type: cell-based; conditions: human
Procedure, shortened: (§1)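 DM2 patient-derived fibroblasts were grown in high-glucose DMEM with 20% FBS at 37 °C, 5% CO2. After 48 h of compound treatment, viability was read as CellTiter-Glo luminescence after 10 min at room temperature (n = 6 replicates, one independent experiment).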

Homo sapiens [3] = species: Homo sapiens; assay: Binding affinity to r(GACAGCCUGCUGUC)2 duplex (unknown origin) assessed as positive phase signal at 300 uM by waterLOGSY NMR spectroscopy
Procedure, shortened: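 For WaterLOGSY NMR, each compound at 300 μM was run alone or with 15 μM RNA (20:1 compound:RNA) in H2O containing 5% D2O by volume.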

Homo sapiens [4] = species: Homo sapiens; assay: Binding affinity to r(GACAGCCUGCUGUC)2 (unknown origin) duplex assessed as resonance shift in H6 and H8 protons of RNA […] by 1D NMR spectroscopy
Procedure, shortened: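 For 1D NMR, RNA at 100 μM in 100% D2O was titrated with compound at 0.5, 1.0, 1.5 and 2.0 compound:RNA molar ratios, each in a separate sample.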

Fibroblast [5] = assay: Cytotoxicity against DM2 patient derived fibroblast assessed as cell viability upto 20 uM incubated for 48 hrs by Cell Titre-Glo assay; type: cell-based; conditions: human; procedure, shortened: as §1
Homo sapiens [6] = species: Homo sapiens; assay: Inhibition of r(CCUG)12-MBNL1 complex formation (unknown origin) assessed as rescue of IR exon 11 splicing defect at 5 uM by RT-PCR analysis; parameters: scale not given: the % may be the effect or the level left
Procedure, shortened: (§2)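 DM2 patient fibroblasts were treated at ~40% confluency for 48 h. About 1 μg of total RNA was reverse transcribed, and IR exon 11 was PCR-amplified for 35 cycles (95 °C/58 °C/72 °C). Products were resolved on 2% agarose stained with ethidium bromide and quantified by densitometry. Percent rescue was calculated as (DM2 untreated − treated exclusion)/(DM2 untreated − WT exclusion) × 100.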

Homo sapiens [7] = species: Homo sapiens; assay: Inhibition of r(CCUG)12-MBNL1 complex formation (unknown origin) assessed as rescue of IR exon 11 splicing defect at 1 uM by RT-PCR analysis; parameters: scale not given: the % may be the effect or the level left; procedure, shortened: as §2

| IC50 [1] [µM] | Structure (SMILES) | other results |
| --- | --- | --- |
| 30 | Cc1ccc2nc(Nc3ccc4cnn(C)c4c3)nc(NCCCO)c2c1 | Activity (Fibroblast [2]): Toxic |
| 60 | CN(C)c1ccc(Nc2nc(N(C)C)c3ccccc3n2)cc1 |  |
| 0.2 | Cc1ccc2nc(Nc3ccc4nc(N5CCOCC5)sc4c3)nc(NCCCO)c2c1 | Activity (Fibroblast [2]): Toxic |
| 45 | CC(=O)Nc1ccc(Nc2nc(NCC3CCCO3)c3ccccc3n2)cc1 (stereo not given) | Activity (Homo sapiens [3]): Active; Activity (Homo sapiens [4]): Active; Activity (Fibroblast [5]): Non-Toxic |
| 90 | CC(=O)Nc1cccc(Nc2nc(NCC3CCCO3)c3ccccc3n2)c1 (stereo not given) |  |
| 10 | Cc1ccc2nc(Nc3ccc4nc(NCCc5ccc(S(N)(=O)=O)cc5)sc4c3)nc(NCCCO)c2c1 |  |
| 1 | Cc1ccc2nc(Nc3ccc4nc(NCC(C)(C)O)sc4c3)nc(NCCCO)c2c1 | Activity (Homo sapiens [6]): 30%; Activity (Fibroblast [2]): Non-Toxic |
| 200 | OCCCNc1nc(Nc2ccc3c(c2)OCCO3)nc2cc(F)ccc12 |  |
| 50 | OCCCNc1nc(Nc2ccc3c(c2)OCCO3)nc2ccccc12 | Activity (Homo sapiens [3]): Active; Activity (Homo sapiens [4]): Active; Activity (Fibroblast [5]): Non-Toxic; Activity (Homo sapiens [6]): 50%; Activity (Homo sapiens [7]): 12% |
| 105 | Cc1ccc2nc(Nc3ccc4nc(NCc5ccc6c(c5)OCO6)sc4c3)nc(NCCCO)c2c1 |  |
| 85 | COc1cccc(Nc2nc(N(C)C)c3ccccc3n2)c1 |  |
| 70 | CC(=O)Nc1cccc(Nc2nc(N3CCCC3)c3ccccc3n2)c1 |  |
| 12.7 | Cc1ccc2nc(Nc3ccc4c(c3)OCCO4)nc(NCCCO)c2c1 |  |
| 30 | Cn1ncc2ccc(Nc3nc(NCCCO)c4ccccc4n3)cc21 |  |
| 95 | OCCCNc1nc(Nc2ccc(O)cc2)nc2ccccc12 |  |
| 200 | COCCn1cncc1CNC(=O)Nc1ccc2cnn(C)c2c1 |  |
| 80 | Cc1ccccc1Nc1nc(NCCCO)c2ccccc2n1 |  |
| 95 | CC(O)c1cccc(Nc2nc(N(C)C)c3ccccc3n2)c1 (stereo not given) |  |
| 20 | Cc1ccc2nc(Nc3ccc4nc(-c5cc[nH]n5)sc4c3)nc(NCCCO)c2c1 |  |
| 70 | CN1CCOc2cc(Nc3nc(NCCCO)c4ccccc4n3)ccc21 |  |
| 135 | CCNc1nc(Nc2cccc(O)c2)nc2ccccc12 |  |

| IC50 [1] [µM] | Structure (SMILES) | other results |
| --- | --- | --- |
| 75 | CN(C)c1nc(Nc2cccc(O)c2)nc2ccccc12 |  |
| 1 | Cc1ccc2nc(Nc3ccc4nc(N5CCN(C)CC5)sc4c3)nc(NCCCO)c2c1 | Activity (Fibroblast [2]): Toxic |
| 200 | CC(=O)Nc1ccc(Nc2nc(NCCCO)c3ccccc3n2)cc1 |  |
| 70 | CC(O)c1cccc(Nc2nc(N3CCCC3)c3ccccc3n2)c1 (stereo not given) |  |
| 135 | Cc1c(Nc2nc(NCCCO)c3ccccc3n2)ccc2c1OCCO2 |  |
| 0.4 | Cc1ccc2nc(Nc3ccc4nc(NC5CCN(Cc6ccccc6)CC5)sc4c3)nc(NCCCO)c2c1 | Activity (Fibroblast [2]): Toxic |
| 200 | CN(C)c1ccc(Nc2nc(N3CCOCC3)c3ccccc3n2)cc1 |  |
| 165 | OCCCNc1nc(Nc2ccccc2)nc2ccccc12 |  |
| 200 | Cn1nc(Nc2nc(NCCCO)c3ccccc3n2)c2ccccc21 |  |
| 200 | OCCCNc1nc(Nc2ccc3c(c2)OCCO3)nc2c(F)cccc12 |  |
| 100 | COc1cccc(Nc2nc(NCCCO)c3ccccc3n2)c1 |  |
| 155 | CN1CCN(c2nc(Nc3ccc(O)cc3)nc3ccccc23)CC1 |  |
| 0.3 | Cc1ccc2nc(Nc3ccc4nc(NCC(C)C)sc4c3)nc(NCCCO)c2c1 | Activity (Fibroblast [2]): Toxic |
| 50 | COc1ccc(Nc2nc(NCCO)c3ccccc3n2)cc1Cl |  |
| 200 | Cc1n[nH]c2nc(Nc3ccc4c(c3)OCCO4)nc(NCCCO)c12 |  |
| 105 | CNc1nc(Nc2cccc(O)c2)nc2ccccc12 |  |
| 80 | CN(C)c1nc(Nc2ccc3c(c2)OCCO3)nc2ccccc12 |  |
| 200 | COC(=O)c1cccc(Nc2nc(N)c3ccccc3n2)c1 |  |
| 135 | OCCCNc1nc(Nc2cccc(F)c2)nc2ccccc12 |  |
| 110 | Cc1ccc2nc(Nc3ccc4nc(NCCOc5ccccc5)sc4c3)nc(NCCCO)c2c1 |  |
| 150 | Cc1ccc(Nc2nc(NCCCO)c3ccccc3n2)cc1 |  |

| IC50 [1] [µM] | Structure (SMILES) | other results |
| --- | --- | --- |
| 70 | COc1cc(-c2nc3cc(-n4cnnn4)ccc3[nH]2)ccc1OCCN1CCCC1 |  |
| 200 | Cc1ccc2nc(Nc3ccc4nc(C(N)=O)sc4c3)nc(NCCCO)c2c1 |  |
| 200 | Cc1ccc2nc(Nc3ccc4nc(-c5ccccc5C)sc4c3)nc(NCCCO)c2c1 |  |
| 200 | CCOc1cc(-c2nc3cc(-n4cnnn4)ccc3[nH]2)ccc1O |  |
| 7 | Cc1nc2ccc(Nc3nc(NCCCO)c4ccccc4n3)cc2s1 |  |
| 65 | COc1ccc(Nc2nc(N(C)C)c3ccccc3n2)cc1 |  |
| 40 | CN(C)c1ccc(Nc2nc(NCCCO)c3ccccc3n2)cc1 | Activity (Homo sapiens [3]): Active; Activity (Homo sapiens [4]): Active; Activity (Fibroblast [5]): Non-Toxic |
| 170 | OCCCNc1nc(Nc2ccc3c(c2)OC(F)(F)O3)nc2ccccc12 |  |
| 190 | CC(C)(C)C(Cn1ccnc1)NC(=O)Nc1ccc2[nH]ncc2c1 (stereo not given) |  |
| 100 | CC(=O)c1cccc(Nc2nc(N(C)C)c3ccccc3n2)c1 |  |
| 85 | C=CCNc1nc(Nc2ccc(O)cc2)nc2ccccc12 |  |
| 75 | CC(=O)c1cccc(Nc2nc(NCCCO)c3ccccc3n2)c1 |  |
| 70 | CCn1nc(CNC(=O)CN(C)C2CCNCC2)c2ccccc21 |  |
| 20 | Cc1ccc2nc(Nc3ccc4nc(NCCOCc5ccccc5)sc4c3)nc(NCCCO)c2c1 |  |
| 50 | CN(C)c1nc(Nc2ccc(C(N)=O)cc2)nc2ccccc12 | Activity (Homo sapiens [3]): inactive |
| 80 | CC(=O)Nc1cccc(Nc2nc(N(C)C)c3ccccc3n2)c1 |  |
| 10 | Cc1ccc2nc(Nc3ccc4nc(C)oc4c3)nc(NCCCO)c2c1 |  |
| 200 | Cc1ccc2nc(Nc3ccc4nc(-c5ccc6[nH]ccc6c5)sc4c3)nc(NCCCO)c2c1 |  |
| 200 | OCCCNc1nc(Nc2cccc(O)c2)nc2ccccc12 |  |
| 30 | CCNc1nc(Nc2ccc(NC(C)=O)cc2)nc2ccccc12 | Activity (Homo sapiens [3]): inactive |
| 35 | CC(=O)Nc1ccc(Nc2nc(N3CCCC3)c3ccccc3n2)cc1 | Activity (Homo sapiens [3]): inactive |

| IC50 [1] [µM] | Structure (SMILES) | other results |
| --- | --- | --- |
| 105 | Cc1cccc2c(NCCCO)nc(Nc3ccc4c(c3)OCCO4)nc12 |  |
| 4 | Cc1ccc2nc(Nc3ccc4nc(NCCN(C)C)sc4c3)nc(NCCCO)c2c1 | Activity (Homo sapiens [6]): inactive; Activity (Fibroblast [2]): Non-Toxic; Activity (Homo sapiens [7]): inactive |
| 0.3 | Cc1ccc2nc(Nc3ccc4nc(NCCN5CCOCC5)sc4c3)nc(NCCCO)c2c1 | Activity (Fibroblast [2]): Toxic |
| 90 | OCCCNc1nc(Nc2ccc3c(c2)OCCO3)nc2c1CCCC2 |  |
| 110 | CC(=O)Nc1cccc(Nc2nc(NCCCO)c3ccccc3n2)c1 |  |
| 200 | OCCCNc1nc(Nc2ccc3c(c2)OCCO3)nc2c1COC2 |  |
| 100 | CCNc1nc(Nc2ccc(O)cc2)nc2ccccc12 |  |
| 40 | COc1ccc(Nc2nc(NCCCO)c3ccccc3n2)cc1 | Activity (Homo sapiens [3]): Active; Activity (Homo sapiens [4]): Active; Activity (Fibroblast [5]): Non-Toxic |
| 200 | CN(c1ccc2c(c1)OCCO2)c1nc(NCCCO)c2ccccc2n1 |  |
| 200 | OCCCNc1nc(Nc2ccc3c(c2)OCO3)nc2ccccc12 |  |
| 200 | Cc1ccc2nc(Nc3ccc4nc(-c5cccc(F)c5)sc4c3)nc(NCCCO)c2c1 |  |
| 70 | CN(C)c1nc(Nc2ccc(O)cc2)nc2ccccc12 |  |
| 60 | OCCCNc1nc(Nc2ccc3c(c2)OCCO3)nc2ccc(F)cc12 |  |
| 10 | Cc1nc2ccc(Nc3nc(NCCCO)c4ccccc4n3)cc2o1 |  |
| 105 | CCOc1ccc(C(=O)Nc2cc(-c3nc4ccccc4[nH]3)ccc2Cl)cc1[N+](=O)[O-] |  |
| 200 | Cc1ccc2nc(Nc3ccc4nc(-c5ccc(F)cc5)sc4c3)nc(NCCCO)c2c1 | Activity (Fibroblast [2]): Toxic |
| 10 | Cc1ccc2nc(Nc3ccc4nc(N(CCO)CCO)sc4c3)nc(NCCCO)c2c1 |  |
| 60 | CC(=O)Nc1ccc(Nc2nc(NCCO)c3ccccc3n2)cc1 |  |
